# In PubChem BioAssay AID588570 (Sanford-Burnham Center for Chemical Genomics, 2011):
# Activity calls are given as the source filed them.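 Rule for the calls: active = mean IC50 at or below 20 µM in a cell killing test; inactive = the rest.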
# System: CHO-XBP1 cytotoxicity, ATPlite luminescence, 6 h
# Experiment: cytotoxicity in CHO-XBP1 reporter cells, SAR follow-up, cytotoxicity control for UPR apoptotic arm activator project, cell-based, 6 h exposure, ATPlite luminescence (AID 588570)
# Method in brief: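 Test system: CHO-XBP1 cells / Technique: ATP-based luminescence with ATPLite 1-Step reagent / Medium: F12 plus 10% FBS / Doses: dose-response series, DMSO ≤1% / Incubation: 16-18 h attachment, 6 h exposure, 37 °C, 5% CO2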
row,Compound,IC50
1,O=C(Nc1ccc(S(=O)(=O)N2CCC(F)CC2)cc1)c1ccc([N+](=O)[O-])o1,> 80 µM (inactive)
2,O=C(Nc1nc2c(F)cc(F)cc2s1)c1ccccn1,10.7 µM
3,O=C(Nc1nc2ccc(C(F)(F)F)cc2s1)c1ccccn1,4.62 µM
4,O=C(Nc1ccc(S(=O)(=O)N2CCOCC2)cc1)c1ccc([N+](=O)[O-])o1,> 80 µM (inactive)
5,O=C(Nc1nc2c(Cl)cc(Cl)cc2s1)c1ccccn1,> 80 µM (inactive)
6,O=C(Nc1ccc(S(=O)(=O)N2CCC3(CCCCC3)CC2)cc1)c1ccc([N+](=O)[O-])o1,> 80 µM (inactive)
7,Cc1cc(C)c2nc(NC(=O)c3ccccn3)sc2c1,15.2 µM
8,CC1CCN(S(=O)(=O)c2ccc(NC(=O)c3ccc([N+](=O)[O-])o3)cc2)CC1,> 80 µM (inactive)
9,O=C(Nc1ccc(S(=O)(=O)N2CCOCC2)cc1)c1ccc([N+](=O)[O-])s1,> 80 µM (inactive)
10,O=C(Nc1nc2c(F)c(F)ccc2s1)c1ccccn1,4.29 µM
11,O=C(Nc1ccc(S(=O)(=O)N2CCC(Cl)CC2)cc1)c1ccc([N+](=O)[O-])o1,> 80 µM (inactive)
12,O=C(Nc1ccc(S(=O)(=O)c2ccccc2)cc1)c1ccc([N+](=O)[O-])o1,> 80 µM (inactive)
13,O=C(Nc1nc2c(F)ccc(F)c2s1)c1ccccn1,32.3 µM (inactive)
14,O=C(Nc1nc2cc(F)ccc2s1)c1ccccn1,2.62 µM
15,O=C(Nc1ccc(S(=O)(=O)N2CCCCC2)cc1)c1ccc([N+](=O)[O-])o1,> 80 µM (inactive)
16,CC(C)(C)C1CCN(S(=O)(=O)c2ccc(NC(=O)c3ccc([N+](=O)[O-])o3)cc2)CC1,> 80 µM (inactive)
17,O=C(Nc1nc2c(F)cccc2s1)c1ccccn1,4.11 µM
18,O=C(Nc1ccc(S(=O)(=O)N2CCNCC2)cc1)c1ccc([N+](=O)[O-])o1,> 80 µM (inactive)
19,O=C(Nc1ccc(S(=O)(=O)C2CCOCC2)cc1)c1ccc([N+](=O)[O-])o1,> 80 µM (inactive)
20,CC1(C)CCN(S(=O)(=O)c2ccc(NC(=O)c3ccc([N+](=O)[O-])o3)cc2)CC1,> 80 µM (inactive)
21,O=C(Nc1ccc(S(=O)(=O)N2CCC(O)CC2)cc1)c1ccc([N+](=O)[O-])o1,> 80 µM (inactive)
22,O=C(Nc1ccc(S(=O)(=O)N2CCCC2)cc1)c1ccc([N+](=O)[O-])o1,74.6 µM (inactive)
23,O=C(Nc1nc2cccc(F)c2s1)c1ccccn1,7.08 µM
24,O=C(Nc1nc2cc(F)cc(F)c2s1)c1ccccn1,9.35 µM
25,O=C(Nc1nc2ccc(Cl)cc2s1)c1ccccn1,3.81 µM
26,O=C(Nc1nc2cc(F)c(F)cc2s1)c1ccccn1,5.1 µM
27,O=C(Nc1nc2ccc(F)cc2s1)c1ccccn1,4.78 µM
28,O=C(Nc1nc2ccc(F)c(F)c2s1)c1ccccn1,14 µM
29,CC1CN(S(=O)(=O)c2ccc(NC(=O)c3ccc([N+](=O)[O-])o3)cc2)CC(C)O1 (stereo not given),> 80 µM (inactive)
30,O=C(Nc1ccc(S(=O)(=O)C2CCCCC2)cc1)c1ccc([N+](=O)[O-])o1,> 80 µM (inactive)
